{"data": "Published values from different studies", "target": "Tyrosine-protein kinase receptor Tie-1 (TIE1, Homo sapiens, UniProt P35590)", "note": "Protocols differ between the studies behind these lines."}
{"Compound": "Cc1cnc(Nc2ccc(C(=O)N3CCC(N4CCCC4)CC3)cc2)nc1-c1cc2ccccc2s1", "effect on": "binding", "technique": "competition with immobilised ligand", "concentration": "1 µM", "remaining binding": "10%"}
{"Compound": "COc1cnc(Nc2cccc(S(N)(=O)=O)c2)nc1N1CCN(c2ccccc2)CC1", "effect on": "binding", "technique": "competition with immobilised ligand", "concentration": "1 µM", "remaining binding": "99%"}
{"Compound": "O=C(NCCCN1CCOCC1)c1ccc(Nc2nccc(-c3cc4ccccc4s3)n2)cc1", "effect on": "binding", "technique": "competition with immobilised ligand", "concentration": "1 µM", "remaining binding": "48%"}
{"Compound": "C=CC(=O)N1CCC(C(=O)NCC(=O)N2CCN(c3nc(-c4cnc(N)nc4C(F)F)nc(N4CCOCC4)n3)CC2)CC1", "effect on": "binding", "technique": "competition with immobilised ligand", "concentration": "1 µM", "remaining binding": "100%"}
{"Compound": "O=C(Nc1c[nH]nc1C(=O)NC1CCNCC1)c1cc(F)cc(F)c1", "effect on": "binding", "technique": "competition with immobilised ligand", "concentration": "1 µM", "remaining binding": "100%"}
{"Compound": "F[C@@H]1CCN(c2nccc(-c3cnn4ncccc34)n2)C1", "effect on": "binding", "concentration": "1 µM", "remaining binding": "100%"}
{"Compound": "CCc1ccccc1C(=O)Nc1n[nH]c2c(C)c(F)c(C3C(C#N)=C(C)N(C)C(C)=C3C#N)cc12", "effect on": "cell-free assay", "technique": "competition with immobilised ligand", "concentration": "1 µM", "remaining binding": "100%"}
{"Compound": "C[C@H]1CCN(c2nccc(-c3cnn4ncccc34)n2)C1", "effect on": "binding", "concentration": "1 µM", "remaining binding": "75%"}
{"Compound": "C[C@@H](c1ccc(-n2cnc3c(N)ncnc32)cc1)N1CCc2nn(C)c(Cc3ccccc3)c2C1=O", "effect on": "binding", "technique": "competition with immobilised ligand", "concentration": "0.1 µM", "remaining binding": "84%"}
{"Compound": "COc1ncc2cc3ccccc3nc2c1C#N", "effect on": "cell-free assay", "technique": "competition with immobilised ligand", "concentration": "5 µM", "remaining binding": "100%"}
{"Compound": "CN(C)c1nccc(-c2cnn3ncccc23)n1", "effect on": "binding", "concentration": "1 µM", "remaining binding": "100%"}
{"Compound": "O=C(c1ccc(Nc2ncc(Cl)c(-c3cc4ccccc4s3)n2)cc1)N1CCC(N2CCCC2)CC1", "effect on": "binding", "technique": "competition with immobilised ligand", "concentration": "1 µM", "remaining binding": "4.8%"}
{"Compound": "Cc1cc(-n2nc(Cc3cc(F)cc(C(F)(F)F)c3)nc2C)ccc1C(N)=O", "effect on": "cell-free assay", "technique": "competition with immobilised ligand", "concentration": "1 µM", "remaining binding": "100%"}
{"Compound": "COc1ccnn2ncc(-c3ccnc(N(C)C)n3)c12", "effect on": "binding", "concentration": "1 µM", "remaining binding": "81%"}
{"Compound": "CS(=O)(=O)N1CCCC(NC(=O)[C@H](CCC2CCCCC2)NC(=O)c2ccc(CNC(=O)c3cnc4ccccn34)cc2)C1 (stereo partly shown)", "effect on": "cell-free assay", "technique": "competition with immobilised ligand", "concentration": "0.1 µM", "remaining binding": "100%"}
{"Compound": "N[C@@H]1CCN(c2nccc(-c3cnn4ncccc34)n2)C1", "effect on": "binding", "concentration": "1 µM", "remaining binding": "100%"}
{"Compound": "CCS(=O)(=O)c1cc2cc(C[C@](O)(CC(C)(C)c3ccc(F)cc3C(N)=O)C(F)(F)F)[nH]c2cn1", "effect on": "cell-free assay", "technique": "competition with immobilised ligand", "concentration": "1 µM", "remaining binding": "100%"}
{"Compound": "c1cnn2ncc(-c3ccnc(N4CCC45COC5)n3)c2c1", "effect on": "binding", "concentration": "1 µM", "remaining binding": "100%"}
{"Compound": "CCCCN(CCCC)C(=O)CN1C[C@@H](c2cc(OC)c3c(c2)OCO3)[C@H](C(=O)O)[C@H]1CC(C)(C)CCC", "effect on": "cell-free assay", "technique": "competition with immobilised ligand", "concentration": "1 µM", "remaining binding": "94.7%"}
{"Compound": "FC(F)(F)Oc1cccc(-c2cnc3ccc(-c4ccncc4)nn23)c1", "effect on": "cell-free assay", "technique": "competition with immobilised ligand", "concentration": "5 µM", "remaining binding": "84%"}
{"Compound": "CS(=O)(=O)NCC[C@H](NC(=O)c1cncc2c1cnn2-c1ccc(F)cc1)c1ccnc(S(C)(=O)=O)c1", "effect on": "cell-free assay", "technique": "competition with immobilised ligand", "concentration": "1 µM", "remaining binding": "100%"}
{"Compound": "CC1CCCN1c1nccc(-c2cnn3ncccc23)n1 (stereo not shown)", "effect on": "binding", "concentration": "1 µM", "remaining binding": "100%"}
